High-throughput results: PubChem, Sanford-Burnham Center for Chemical Genomics
The list is not random: actives were taken first. Their share in the collection is about 1.9%.
SUMO HTRF inh = SUMOylation inhibition; HTRF SUMOylation assay, SAE1/SAE2 + UBC9, in vitro; inhibition, % at 35 µM; hit rate 0.36% among 290,000; AID 2006; in the data active means inhibition above about 50%, passing the limit was not always enough
DNMT1 inh = inhibitors of human DNMT1. P26358. DNMT1 molecular beacon, Hinp1I cleavage, fluorescence. inhibition (reported as % activation of signal), % at 10 µM. hit rate 0.83% among 360,000; in the data active means inhibition above about 50%
Target sequence (P26358 504-1616 limits assumed): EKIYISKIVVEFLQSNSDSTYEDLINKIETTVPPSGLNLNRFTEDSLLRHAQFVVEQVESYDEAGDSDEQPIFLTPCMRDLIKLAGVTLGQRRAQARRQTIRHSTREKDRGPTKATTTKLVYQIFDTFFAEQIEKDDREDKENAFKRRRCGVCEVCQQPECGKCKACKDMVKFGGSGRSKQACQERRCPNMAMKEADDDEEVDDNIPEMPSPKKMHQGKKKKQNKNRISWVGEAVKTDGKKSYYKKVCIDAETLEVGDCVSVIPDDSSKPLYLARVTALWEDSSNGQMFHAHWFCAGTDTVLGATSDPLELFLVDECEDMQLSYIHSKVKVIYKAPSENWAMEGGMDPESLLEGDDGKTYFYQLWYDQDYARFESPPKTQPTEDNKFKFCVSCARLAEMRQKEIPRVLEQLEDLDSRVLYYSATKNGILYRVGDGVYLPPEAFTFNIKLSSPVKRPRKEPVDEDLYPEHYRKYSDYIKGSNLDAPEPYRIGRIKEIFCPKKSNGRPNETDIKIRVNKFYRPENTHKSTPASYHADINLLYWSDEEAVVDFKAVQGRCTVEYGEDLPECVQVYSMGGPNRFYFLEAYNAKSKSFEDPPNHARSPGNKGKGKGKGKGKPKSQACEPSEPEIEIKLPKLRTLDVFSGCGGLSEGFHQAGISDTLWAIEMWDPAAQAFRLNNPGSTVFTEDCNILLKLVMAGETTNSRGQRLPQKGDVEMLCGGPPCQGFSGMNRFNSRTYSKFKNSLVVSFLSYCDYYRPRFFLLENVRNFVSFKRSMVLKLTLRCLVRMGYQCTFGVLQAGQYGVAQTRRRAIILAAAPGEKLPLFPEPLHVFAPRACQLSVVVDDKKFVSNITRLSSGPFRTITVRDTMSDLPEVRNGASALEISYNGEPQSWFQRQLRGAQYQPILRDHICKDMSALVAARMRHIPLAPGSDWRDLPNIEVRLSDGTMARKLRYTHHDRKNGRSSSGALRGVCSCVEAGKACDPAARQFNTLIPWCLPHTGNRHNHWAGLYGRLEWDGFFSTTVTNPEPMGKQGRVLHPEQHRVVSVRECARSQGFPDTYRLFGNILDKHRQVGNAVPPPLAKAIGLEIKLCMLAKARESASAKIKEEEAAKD
SUMO1 PPI mod = SUMO1-SIM interaction modulation; P63165; SUMO1 binding to a labelled peptide, TR-FRET, 1 h; inhibition, % at 20 µM; hit rate 0.33% among 360,000; in the data active means inhibition above about 37%
STEP block = STEP (human) phosphatase inhibition; P54829; AID 588621; hit rate 0.25% among 360,000; inhibition, % at 20 µM; recombinant STEP, OMFP fluorogenic substrate, fluorescence;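 active means inhibition at 20 µM, scaled per plate between control wells, above about 37%, limit read from the data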;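 further: 0% = DMSO with enzyme and substrate and 100% = substrate only without enzyme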
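System: isolated STEP enzyme; schedule: 20 min enzyme reaction at room temperature, protected from light; medium: Bis-Tris buffer pH 6.0, 2.5 mM DTT, 0.005% Tween 20; signal: fluorescence, 480/540 nm; dosing: single compound dose of 20 µM, 1% DMSO final; also added: OMFP substrate, 25 µM final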
LMPTP block = blocks human LMPTP phosphatase | P24666 | recombinant LMPTP-A, OMFP fluorogenic substrate, fluorescence intensity | inhibition, % at 20 µM | hit rate 0.22% among 360,000;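 active means compounds that cut the enzyme signal by at least half of the control window in the single-dose screen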;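 further: plate controls were DMSO wells with enzyme plus substrate for no effect and substrate without enzyme for full effect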
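Test system: LMPTP-A, protein tyrosine phosphatase of low molecular weight; Input: 0.625 nM enzyme; Incubation: 50 min dark incubation at room temperature; Signal: endpoint fluorescence intensity from OMFP dephosphorylation; Read-out basis: % inhibition versus control wells.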
Scp1 inh = blocks human Scp-1 phosphatase activity; hit rate 0.88% among 340,000; Recombinant Scp1, phosphopeptide, malachite green phosphate absorbance; inhibition, % at 20 µM; AID 493091; Q9GZU7;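 active means inhibition above about 50% at 20 µM, limit read from the data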;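 further: plate controls were DMSO wells with enzyme for no effect and wells lacking enzyme for full effect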
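Material – SCP-1 phosphatase catalytic domain, residues 76-261 · Buffer or medium – Acidic Tris acetate buffer with magnesium and detergent · Also added – Phospho 17-mer peptide substrate · Compound – single 20 µM dose, 1% DMSO · Times – 45 min room-temperature reaction, 5 min colour, 30 min stabiliser · Technique – Phosphate-binding colour reagent, absorbance read at 630 nm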
Scp1 confirm = Scp-1 (human) inhibition, single-dose confirmed; AID 540281; recombinant SCP-1 catalytic domain, phosphate release, malachite green absorbance; shares compounds with Scp1 inh; hit rate 61% among 2,500; inhibition, % at 20 µM;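 further: plate controls were DMSO with enzyme for no effect and buffer wells lacking enzyme for full effect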
Scp-1 MG ctr = counter-screen for Scp-1 inhibitors: colorimetric interference; AID 540313; 2,500 tested, under 10 active; apparent inhibition (interference), % at 20 µM; shares compounds with Scp1 inh; Colorimetric interference counterscreen, malachite green absorbance 630 nm;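 further: compounds added after enzyme reaction finished so only phosphate colour detection is probed; plate controls were DMSO wells with completed Scp-1 reaction for no effect and substrate wells lacking enzyme for full effect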
Scp1 DSF = Scp-1 (human) binding by thermal shift | shares compounds with Scp1 inh | AID 540329 | hit rate 25% among 1,500 | thermal shift relative to vanadate control, % at 40 µM | Recombinant SCP1, Sypro Orange thermal shift Tm;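 active means substances whose mean melting-temperature shift, as a percentage of the reference inhibitor's shift, reaches about 5.3%, limit read from the data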;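 further: 0% = Tm of DMSO wells and 100% = Tm with sodium orthovanadate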
Numbers without * were called inactive; nt = no result given.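 How the source made its calls, unless noted: active means inhibition of at least 30% at 20 µM; inactive means the rest.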

SMILES	SUMO HTRF inh	DNMT1 inh	SUMO1 PPI mod	STEP block	LMPTP block	Scp1 inh	Scp1 confirm	Scp-1 MG ctr	Scp1 DSF
N=c1c(S(=O)(=O)c2ccc(Cl)cc2)cc2c(=O)n3ccccc3nc2n1Cc1ccco1	nt	21	-4	5	5	52*	4	-1	nt
CC(C)NS(=O)(=O)c1ccc(CCC(=O)N2CCc3ccccc3C2)cc1	9	1	-1	-2	0	-3	nt	nt	nt
COc1ccc(CNC(=O)CN(C)S(=O)(=O)c2ccc3c(c2)n(C)c(=O)c(=O)n3C)cc1	13	0	5	0	-1	-6	-8	-12	nt
CCCn1c2c(c(=N)c3c1CCC3)CCCC2	10	10	2	-6	1	74*	6	-9	nt
CCC1(c2ccc(F)cc2)NC(=O)N(CC(=O)NCC(=O)Nc2cccc(C)c2C)C1=O (stereo not drawn)	nt	2	2	0	0	-3	-15	-11	nt
COCCN1C(=O)CSCC1(C)C(=O)Nc1c(C)cccc1C (stereo not drawn)	nt	nt	3	nt	-1	nt	nt	nt	nt
O=C1NN(c2cccc(Br)c2)C(=O)/C1=C\c1ccc(O)cc1	-10	5	-1	6	0	-11	nt	nt	nt
COc1ccc(Nc2nnc(-c3ccncc3)s2)cc1Cl	2	69*	93*	61*	64*	94*	68*	-13	-6
FC(F)(F)c1ccccc1NC(=S)Nc1cccc2cnccc12	95	-15	-14	1	0	-4	nt	nt	nt
CC(C)c1ccc(/C=C2\SC(=O)N(CC(=O)NC3C=CS(=O)(=O)C3)C2=O)cc1 (stereo not drawn)	36	37	-9	16	11	57*	53*	-7	-4
Cc1ccc(NC(=O)C2CCN(S(=O)(=O)c3cc([N+](=O)[O-])ccc3Cl)CC2)nc1	nt	8	-24	1	-1	23	nt	nt	nt
C[N+]1(CCCOC(=O)C2(c3ccccc3)CCCC2)CCOCC1	-2	-1	21	-1	0	74*	37*	-14	1
CC(C)(C)c1ccc(C(=O)N/N=C/c2ccc(OCCCF)cc2)cc1	14	-4	6	-2	-1	-2	nt	nt	nt
C[C@H](CO)N1C[C@H](C)[C@@H](CN(C)Cc2ccncc2)Oc2c(NS(=O)(=O)c3ccc(F)cc3)cccc2C1=O	nt	4	5	1	1	59*	-12	-20	nt
C[C@H](CO)N1C[C@H](C)[C@@H](CN(C)C(=O)Nc2ccccc2)Oc2ccc(NC(=O)c3ccncc3)cc2C1=O	nt	11	-3	1	0	75*	18	-15	nt
Cc1nn(-c2ccccc2)c(Cl)c1/C=N/NC(=O)c1cccc(S(=O)(=O)N2CCCC2)c1	8	25	-1	26	4	94*	17	-14	nt
CC1(C)CC(=O)C(N=Nc2ccc(C(F)(F)F)cc2[N+](=O)[O-])=C(O)C1	-18	8	-39	0	1	-7	nt	nt	nt
O=C(O)c1ccc(Cl)c2c1C1C=CCC1C(c1ccccn1)N2 (stereo not drawn)	33	nt	nt	nt	nt	nt	nt	nt	nt
Cc1ccc(NC(=O)N2CCC(NC(=O)c3ccco3)CC2)cc1	6	3	6	-4	-1	-1	nt	nt	nt
CC(OC(=O)c1cc2sccc2n1C)C(=O)NCC1CCCO1 (stereo not drawn)	36	4	1	0	-2	2	nt	nt	nt
Cc1ccc[n+](CC(=O)Nc2cc(C(F)(F)F)ccc2N2CCOCC2)c1	-2	2	-2	-4	-2	55*	-18	-19	nt
Cc1ccc2nc(SCC(=O)N(CC(C)C)c3c(N)n(Cc4ccccc4)c(=O)[nH]c3=O)[nH]c2c1	2	-1	0	3	1	88*	-1	-4	nt
COCCNC(=S)NC1CC2CCCC(C1)N2Cc1cccs1 (stereo not drawn)	15	2	0	-3	-1	-1	nt	nt	nt
COC(=O)CNC(=O)c1c(-c2c(Cl)cccc2Cl)noc1C	-1	0	2	-6	0	55*	-10	-12	nt
Cc1cnc(C(=O)OCc2nc3ccsc3c(=O)[nH]2)cn1	nt	26	20	3	2	65*	64*	-6	11*
SMILES	SUMO HTRF inh	DNMT1 inh	SUMO1 PPI mod	STEP block	LMPTP block	Scp1 inh	Scp1 confirm	Scp-1 MG ctr	Scp1 DSF
O=C(CN1C(=O)/C(=C2/SC(=S)N(CCS(=O)(=O)O)C2=O)c2ccccc21)Nc1cccc(Br)c1	nt	9	1	87*	2	82*	81*	-14	16*
COCCCNC(=O)/C(C#N)=C1\N=C(NC(=O)c2cccs2)c2ccccc21	7	-1	-45	1	3	-3	nt	nt	nt
Cc1ncc(CO)c(/C=N/NC(=S)Nc2ccc(Cl)c(Cl)c2)c1O	28	-17	6	0	3	-6	nt	nt	nt
Cc1ccc(Cl)cc1NC(=S)N(CCCN1CCN(C)CC1)Cc1cccs1	9	4	-2	-1	0	-1	nt	nt	nt
O=C(Nc1cccc([N+](=O)[O-])c1)c1ccncc1	9	2	-9	1	-1	0	nt	nt	nt
O=C(COC(=O)COc1ccc(Cl)cc1Br)NC1CCCC1	nt	-2	5	0	-1	nt	nt	nt	nt
COc1cc(OC)cc(C(=O)NNC(=O)CCNS(=O)(=O)c2ccc(Br)cc2)c1	nt	4	3	-4	0	0	nt	nt	nt
CCc1cc(/C(Cc2ccccn2)=N\Nc2ccccc2)c(O)cc1O	3	-10	-3	-1	-2	-3	nt	nt	nt
CC(C(=O)Nc1cc([N+](=O)[O-])ccc1Cl)N1CCN(c2ccc(O)cc2)CC1 (stereo not drawn)	-6	16	-14	-5	3	57*	26	-4	nt
Cc1nnc(SCC(=O)Nc2nsc(-c3ccc(Cl)cc3)n2)s1	11	45	-9	13	3	70*	43*	-15	-9
Brc1ccc(-c2nn3c(-c4ccccn4)nnc3s2)o1	-7	8	-2	6	0	72*	50*	-11	2
CCOC(=O)c1c(NC(=O)C2CCCCC2C(=O)O)sc2c1CCCCC2 (stereo not drawn)	20	-2	4	2	0	-8	nt	nt	nt
